These compounds were tested on Mus musculus (assay: Effective dose of compound required to protect audiogenic seizure in DBA/2 mice administered ip).
Assay type: functional
How it was run: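 DBA/2 mice received compound intraperitoneally 30 min before audiogenic seizure induction. Protection was reported as an ED50 or as number protected/number tested at a single dose.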

Q: Which ED50 does the source give for `O=C(Cc1ccccc1)c1c(O)c2ccc(Cl)cc2[nH]c1=O` here?
A: 31.6 mg/kg

Q: With `O=C(c1c(O)nc2cc(Cl)ccc2c1O)C1CC1` as the compound, how does the ED50 read?
A: 4.1 mg/kg

Each compound was assayed against Glutamate NMDA receptor (assay: Binding affinity towards NMDA receptor to displace [3H]-L-689,560 from rat cortical membranes).

Q: `COC(=O)c1c(O)c2ccc(Cl)cc2[nH]c1=O` was tested. Which IC50 did it give?
A: 6.4 µM

Q: How did the IC50 turn out when `O=C(OCCc1ccccc1O)c1c(O)nc2cc(Cl)ccc2c1O` was run?
A: 7.12 µM

Q: Which IC50 does the source give for `CCOC(=O)c1c(O)c2ccc([N+](=O)[O-])cc2[nH]c1=O` here?
A: 25.4 µM

Q: With `O=C(OCCCCc1cccc(O)c1)c1c(O)nc2cc(Cl)ccc2c1O` as the compound, how does the IC50 read?
A: 2.62 µM

Q: With `O=C1CC(=O)c2ccc(Cl)cc2N1` as the compound, how does the IC50 read?
A: > 100 µM

Q: `O=C(SCCc1ccccc1)c1c(O)nc2cc(Cl)ccc2c1O` was tested. Which IC50 did it give?
A: > 10 µM

Q: With `O=C(OCC#Cc1cccc(O)c1)c1c(O)c2ccc(Cl)cc2[nH]c1=O` as the compound, how does the IC50 read?
A: 0.17 µM

Q: `CC(=O)c1c(O)nc2cc(Cl)ccc2c1O` was tested. Which IC50 did it give?
A: > 100 µM

Q: Which IC50 does the source give for `C#CCOC(=O)c1c(O)nc2cc(Cl)ccc2c1O` here?
A: 9 µM

Q: With `NC(=O)c1c(O)nc2cc(Cl)ccc2c1O` as the compound, how does the IC50 read?
A: > 100 µM

Q: Which IC50 does the source give for `CCOC(=O)C1C(=O)Nc2cc(Cl)ccc2C1=O` (stereo not drawn) here?
A: 16.7 µM

Q: How did the IC50 turn out when `CCOC(=O)c1c(O)nc2cccc(C)c2c1O` was run?
A: > 1000 µM

Q: With `COc1cccc(C#CCOC(=O)c2c(O)nc3cc(Cl)ccc3c2O)c1` as the compound, how does the IC50 read?
A: 0.27 µM

Q: With `O=C(OCCCc1cccc(O)c1)c1c(O)nc2cc(Cl)ccc2c1O` as the compound, how does the IC50 read?
A: 2.64 µM

Q: With `O=C(NO)c1c(O)nc2cc(Cl)ccc2c1O` as the compound, how does the IC50 read?
A: 6.32 µM

Q: Which IC50 does the source give for `CONC(=O)c1c(O)nc2cc(Cl)ccc2c1O` here?
A: 3.09 µM

Q: `CCOC(=O)c1c(O)nc2cc([N+](=O)[O-])c([N+](=O)[O-])cc2c1O` was tested. Which IC50 did it give?
A: 10.5 µM

Q: With `C=CCOC(=O)c1c(O)c2ccc(Cl)cc2[nH]c1=O` as the compound, how does the IC50 read?
A: 6.42 µM

Q: Which IC50 does the source give for `CCCOC(=O)c1c(O)nc2cc(Cl)ccc2c1O` here?
A: > 100 µM

Q: `O=C1Nc2cc(Cl)ccc2C(=O)C1C(=O)c1ccccc1` (stereo not drawn) was tested. Which IC50 did it give?
A: 3.16 µM

Q: How did the IC50 turn out when `O=C(c1cccnc1)c1c(O)nc2cc(Cl)ccc2c1O` was run?
A: 6.85 µM

Q: How did the IC50 turn out when `O=C(OCc1cccc(O)c1)c1c(O)nc2cc(Cl)ccc2c1O` was run?
A: 6.13 µM

Q: With `O=C(c1c(O)nc2cc(Cl)ccc2c1O)C1CCCCC1` as the compound, how does the IC50 read?
A: > 100 µM

Q: Which IC50 does the source give for `CCOC(=O)C1Oc2ccc(Cl)cc2NC1=O` (stereo not drawn) here?
A: > 100 µM

Q: With `COC(=O)C1C(=O)Nc2cc(Cl)ccc2S1(=O)=O` (stereo not drawn) as the compound, how does the IC50 read?
A: 13.6 µM

Q: With `CCOC(=O)c1c(O)nc2cc(C#N)ccc2c1O` as the compound, how does the IC50 read?
A: 26 µM

Q: Which IC50 does the source give for `O=C(Cc1ccccc1)c1c(O)c2ccc(Cl)cc2[nH]c1=O` here?
A: 0.93 µM

Q: `O=C(NOCc1ccccc1)c1c(O)nc2cc(Cl)ccc2c1O` was tested. Which IC50 did it give?
A: > 100 µM

Q: Which IC50 does the source give for `CN(Cc1ccccc1)C(=O)c1c(O)nc2cc(Cl)ccc2c1O` here?
A: > 100 µM

Q: For `O=C(OCCc1cccc(O)c1)c1c(O)nc2cc(Cl)ccc2c1O`, which IC50 is on record?
A: 1.82 µM

Q: For `O=C(c1ccco1)c1c(O)nc2cc(Cl)ccc2c1O`, which IC50 is on record?
A: 2.39 µM

Q: For `O=C(Cc1cccs1)c1c(O)nc2cc(Cl)ccc2c1O`, which IC50 is on record?
A: 1.07 µM

Q: `O=C(NCCc1ccc(O)cc1)c1c(O)nc2cc(Cl)ccc2c1O` was tested. Which IC50 did it give?
A: > 100 µM

Q: With `O=C(CCc1ccccc1)c1c(O)nc2cc(Cl)ccc2c1O` as the compound, how does the IC50 read?
A: > 100 µM

Q: For `O=C(OCCc1c[nH]c2ccccc12)c1c(O)nc2cc(Cl)ccc2c1O`, which IC50 is on record?
A: 0.43 µM

Q: For `COC(=O)C1C(=O)Nc2cc(Cl)ccc21` (stereo not drawn), which IC50 is on record?
A: > 100 µM

Q: For `O=C(c1c(O)nc2cc(Cl)ccc2c1O)N(O)CCc1ccccc1`, which IC50 is on record?
A: 9.3 µM

Q: With `CCOC(=O)c1c(O)nc2cc(C(F)(F)F)ccc2c1O` as the compound, how does the IC50 read?
A: 12.3 µM

Q: With `CCOC(=O)c1c(O)nc2ccc(Cl)cc2c1O` as the compound, how does the IC50 read?
A: > 100 µM

Q: Which IC50 does the source give for `O=C(OCCc1ccccn1)c1c(O)nc2cc(Cl)ccc2c1O` here?
A: 27.5 µM

Q: `O=C1CS(=O)(=O)c2ccc(Cl)cc2N1` was tested. Which IC50 did it give?
A: > 100 µM

Q: `O=C(OCCc1cccs1)c1c(O)nc2cc(Cl)ccc2c1O` was tested. Which IC50 did it give?
A: 3 µM

Q: For `O=C(c1ccsc1)c1c(O)nc2cc(Cl)ccc2c1O`, which IC50 is on record?
A: 1.97 µM

Q: For `CON(C)C(=O)c1c(O)nc2cc(Cl)ccc2c1O`, which IC50 is on record?
A: 47.1 µM

Q: `CCOC(=O)c1c(O)nc2ccccc2c1O` was tested. Which IC50 did it give?
A: > 100 µM

Q: `CCOC(=O)c1c(O)nc2c(C)cccc2c1O` was tested. Which IC50 did it give?
A: > 100 µM

Q: Which IC50 does the source give for `O=C(OCCc1ccc(O)cc1)c1c(O)nc2cc(Cl)ccc2c1O` here?
A: 2.93 µM

Species on record: Rattus norvegicus
Experiment: Antagonistic activity against NMDA-induced response in rat cortical slice
Assay type: functional
How it was run: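 Rat cortical slices were challenged with NMDA, with and without antagonist. Apparent Kb was calculated from the rightward shift of the NMDA concentration-response curve. Values are means of at least three experiments, with maximum variance (geometric mean) of 15%.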

Q: For `CCOC(=O)C1C(=O)Nc2cc(Cl)ccc2C1=O` (stereo not drawn), which Kb is on record?
A: 65.4 µM

Q: For `O=C(Cc1ccccc1)c1c(O)c2ccc(Cl)cc2[nH]c1=O`, which Kb is on record?
A: 3.92 µM

Q: How did the Kb turn out when `O=C(c1c(O)nc2cc(Cl)ccc2c1O)C1CC1` was run?
A: 3.39 µM

Q: How did the Kb turn out when `COC(=O)C1C(=O)Nc2cc(Cl)ccc21` (stereo not drawn) was run?
A: 441 µM

Reference: ChEMBL document CHEMBL1126880, “3-Acyl-4-hydroxyquinolin-2(1H)-ones. Systemically active anticonvulsants acting by antagonism at the glycine site of the N-methyl-D-aspartate receptor complex” (J Med Chem, 1993)
